According to ChEMBL document CHEMBL3739286, “Betulinic acid derived hydroxamates and betulin derived carbamates are interesting scaffolds for the synthesis of novel cytotoxic compounds” (Eur J Med Chem, 2015):

Tests used:
[1] = Cytotoxicity against human 518A2 cells after 96 hrs by SRB assay; format: functional, cell-based
How it was run: (§1)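 Photometric sulforhodamine B read-out of antiproliferative effect after 96 h of continuous treatment; EC₅₀ values in µM, averaged from three independent experiments each run in triplicate; the assay cut-off is EC₅₀ > 30 µM. Human tumour lines are tested alongside nonmalignant mouse NIH 3T3 fibroblasts.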

A2780 = test: Cytotoxicity against human A2780 cells after 96 hrs by SRB assay; format: functional, cell-based; how it was run: as §1
A549 = test: Cytotoxicity against human A549 cells after 96 hrs by SRB assay; format: functional, cell-based; how it was run: as §1
MCF7 = test: Cytotoxicity against human MCF7 cells after 96 hrs by SRB assay; format: functional, cell-based; how it was run: as §1
[2] = Cytotoxicity against mouse NIH/3T3 cells after 96 hrs by SRB assay; format: cell-based, NIH3T3; how it was run: as §1
HT-29 = test: Cytotoxicity against human HT-29 cells after 96 hrs by SRB assay; format: functional, cell-based; settings: HT-29, 96 h; how it was run: as §1
HeLa = test: Cytotoxicity against human HeLa cells after 96 hrs by SRB assay; format: functional, cell-based; how it was run: as §1
[3] = Homo sapiens, 518A2, 96 h, read-out: EC50
[4] = Homo sapiens, A2780, 96 h, read-out: EC50
[5] = Homo sapiens, A549, 96 h, read-out: EC50
[6] = Homo sapiens, MCF7, 96 h, read-out: EC50
[7] = Mus musculus, NIH3T3, 96 h, read-out: EC50

Row | SMILES | EC50 [1, 3] | EC50 (A2780; [4]) | EC50 (A549; [5]) | EC50 (MCF7; [6]) | EC50 [2, 7] | EC50 (HT-29) | EC50 (HeLa) | EC50 ([1]; 518a2) | EC50 (A2780; a2780) | EC50 (A549; a549) | EC50 (MCF7; mcf7) | EC50 ([2]; nih3t3)
1 | C=C(C)[C@@H]1CC[C@]2(COC(=O)NCCCCCC)CC[C@]3(C)[C@H](CC[C@@H]4[C@@]5(C)CC[C@H](OC(=O)NCCCCCC)C(C)(C)[C@@H]5CC[C@]43C)[C@@H]12 | > 30 µM | > 30 µM | > 30 µM | > 30 µM | > 30 µM | > 30 µM | > 30 µM |  |  |  |  | 
2 | C=C(C)[C@@H]1CC[C@]2(C(=O)N(C)OC)CC[C@]3(C)[C@H](CC[C@@H]4[C@@]5(C)CC[C@H](OC(C)=O)C(C)(C)[C@@H]5CC[C@]43C)[C@@H]12 | 17.5 µM | 19.3 µM | 20.1 µM | 16.4 µM | 17.4 µM |  |  |  |  |  |  | 
3 | C=CCONC(=O)[C@]12CC[C@@H](C(=C)C)[C@@H]1[C@H]1CC[C@@H]3[C@@]4(C)CC[C@H](OC(C)=O)C(C)(C)[C@@H]4CC[C@@]3(C)[C@]1(C)CC2 | 7.6 µM | 5.9 µM | 6.6 µM | 12.2 µM | > 30 µM |  |  |  |  |  |  | 
4 | C=C(C)[C@@H]1CC[C@]2(C(=O)NO)CC[C@]3(C)[C@H](CC[C@@H]4[C@@]5(C)CC[C@H](OC(C)=O)C(C)(C)[C@@H]5CC[C@]43C)[C@@H]12 | 1.6 µM | 1.3 µM | 1.3 µM | 1.4 µM | 1.1 µM |  |  |  |  |  |  | 
5 | C=C(C)[C@@H]1CC[C@]2(C(=O)O)CC[C@]3(C)[C@H](CC[C@@H]4[C@@]5(C)CC[C@H](OC(C)=O)C(C)(C)[C@@H]5CC[C@]43C)[C@@H]12 | 4.5 µM | 18.3 µM | 6.2 µM | 11 µM | > 30 µM |  |  |  |  |  |  | 
6 | C=C(C)[C@@H]1CC[C@]2(C(=O)NOC)CC[C@]3(C)[C@H](CC[C@@H]4[C@@]5(C)CC[C@H](OC(C)=O)C(C)(C)[C@@H]5CC[C@]43C)[C@@H]12 | 8 µM | 8.9 µM | 11.7 µM | 13.5 µM | 9.5 µM |  |  |  |  |  |  | 
7 | C=C(C)[C@@H]1CC[C@]2(C(=O)N(C)OC)CC[C@]3(C)[C@H](CC[C@@H]4[C@@]5(C)CC[C@H](O)C(C)(C)[C@@H]5CC[C@]43C)[C@@H]12 | 7.3 µM | 7.6 µM | 19 µM | 10.2 µM | 7.7 µM |  |  |  |  |  |  | 
8 | C=C(C)[C@@H]1CC[C@]2(C(=O)N(C)O)CC[C@]3(C)[C@H](CC[C@@H]4[C@@]5(C)CC[C@H](O)C(C)(C)[C@@H]5CC[C@]43C)[C@@H]12 |  |  |  |  |  |  |  | ND(Insoluble) | ND(Insoluble) | ND(Insoluble) | ND(Insoluble) | ND(Insoluble)
9 | C=C(C)[C@@H]1CC[C@]2(C(=O)O)CC[C@]3(C)[C@H](CC[C@@H]4[C@@]5(C)CC[C@H](O)C(C)(C)[C@@H]5CC[C@]43C)[C@@H]12 [BETULINIC ACID] | 9.4 µM | 8.8 µM | 17.1 µM | 10.2 µM | 16.1 µM |  |  |  |  |  |  | 
10 | C=C(C)[C@@H]1CC[C@]2(COC(C)=O)CC[C@]3(C)[C@H](CC[C@@H]4[C@@]5(C)CC[C@H](OC(C)=O)C(C)(C)[C@@H]5CC[C@]43C)[C@@H]12 [BETULIN DIACETATE] | > 30 µM | > 30 µM | > 30 µM | > 30 µM | > 30 µM |  |  |  |  |  |  | 
11 | C=CCONC(=O)[C@]12CC[C@@H](C(=C)C)[C@@H]1[C@H]1CC[C@@H]3[C@@]4(C)CC[C@H](O)C(C)(C)[C@@H]4CC[C@@]3(C)[C@]1(C)CC2 | 6.7 µM | 7.3 µM | 4.1 µM | 8.6 µM | 6.1 µM |  |  |  |  |  |  | 
12 | C=C(C)[C@@H]1CC[C@]2(C(=O)O)CC[C@]3(C)[C@H](CC[C@@H]4[C@@]5(C)CCC(=O)C(C)(C)[C@@H]5CC[C@]43C)[C@@H]12 [BETUNOLIC ACID] | 29 µM | 20.4 µM | 25.9 µM | 25.9 µM | 13.1 µM |  |  |  |  |  |  | 
13 | C=C(C)[C@@H]1CC[C@]2(C(=O)NOC)CC[C@]3(C)[C@H](CC[C@@H]4[C@@]5(C)CCC(=O)C(C)(C)[C@@H]5CC[C@]43C)[C@@H]12 | 17.2 µM | 12 µM | 6.1 µM | 13.8 µM | 12.7 µM |  |  |  |  |  |  | 
14 | C=C(C)[C@@H]1CC[C@]2(C(=O)N(C)O)CC[C@]3(C)[C@H](CC[C@@H]4[C@@]5(C)CC[C@H](OC(C)=O)C(C)(C)[C@@H]5CC[C@]43C)[C@@H]12 | 3.5 µM | 2 µM | 4.3 µM | 2.3 µM | 2.9 µM |  |  |  |  |  |  | 
